Source: ChEMBL document CHEMBL3856209, “Novel pyrazolopyridine derivatives as potential angiogenesis inhibitors: Synthesis, biological evaluation and transcriptome-based mechanistic analysis” (Eur J Med Chem, 2016)
The source made the active and inactive calls.

Key:
[1] = tested on: HUVEC; experiment: Effect on CKS1B gene expression in serum-starved HUVEC after 24 hrs by microarray analysis relative to control; format: functional, Homo sapiens
Outline: (§1)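 Serum-starved confluent HUVEC treated with 2 μM compound or DMSO in 2.5% FBS for 6 h or 24 h; RNA hybridized to Illumina Human-HT12 arrays. Data background-corrected, vst-transformed and rsn-normalized. Differential probes called by moderated paired t-test (limma) at p < 0.05 and log2 fold change >|0.5| vs DMSO.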

[2] = tested on: HUVEC; experiment: Effect on FILIP1L gene expression in serum-starved HUVEC after 24 hrs by microarray analysis relative to control; format: functional, Homo sapiens
Outline: (§2)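 Confluent, serum-starved HUVEC (pooled from 3–5 donors, passage ≤4) treated with 2 μM compound or vehicle with 2.5% FBS for 6 h or 24 h. Total RNA hybridized to Illumina Human-HT12 arrays. Data were background-corrected, vst-transformed and rsn-normalized. Hits called by moderated paired t-test versus DMSO-treated cells, p < 0.05 and log2 fold change >|0.5|.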

[3] = tested on: HUVEC; experiment: Effect on MAP1B gene expression in serum-starved HUVEC after 6 hrs by microarray analysis relative to control; format: functional, Homo sapiens
Outline: (§3)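 Serum-starved confluent HUVEC (pooled from 3–5 donors, passage ≤4) were treated with 2 μM compound or vehicle in 2.5% FBS for 6 h or 24 h, and total RNA was isolated. Hybridization was on Illumina Human-HT12. Data were processed with bgAdjust, vst and rsn normalization. Changes versus DMSO were called by moderated paired t-test at p < 0.05 and |log2 fold change| > 0.5.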

[4] = tested on: HUVEC; experiment: Effect on CDC20 gene expression in serum-starved HUVEC after 6 hrs by microarray analysis relative to control; format: functional, Homo sapiens; outline: as §1
[5] = tested on: HUVEC; experiment: Effect on PRR11 gene expression in serum-starved HUVEC after 6 hrs by microarray analysis relative to control; format: functional, Homo sapiens; outline: as §3
[6] = tested on: HUVEC; experiment: Effect on TP53INP2 gene expression in serum-starved HUVEC after 6 hrs by microarray analysis relative to control; format: functional, Homo sapiens
[7] = tested on: HUVEC; experiment: Effect on KIF4A gene expression in serum-starved HUVEC after 24 hrs by microarray analysis relative to control; format: functional, Homo sapiens; outline: as §3
[8] = tested on: HUVEC; experiment: Effect on ASAP1 gene expression in serum-starved HUVEC after 24 hrs by microarray analysis relative to control; format: functional, Homo sapiens
Outline: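 Serum-starved confluent HUVEC (primary, pooled from 3–5 donors, passage ≤4) treated with 2 μM test compound or DMSO vehicle (working dilutions ≤0.1% v/v) in presence of 2.5% FBS for 6 h or 24 h; total RNA hybridized to Illumina Human-HT12 arrays; background correction, vst, rsn normalization; moderated paired t-test versus DMSO, thresholds p < 0.05 and log2 fold change >|0.5|.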

[9] = tested on: HUVEC; experiment: Effect on TM7SF2 gene expression in serum-starved HUVEC after 24 hrs by microarray analysis relative to control; format: functional, Homo sapiens
[10] = tested on: HUVEC; experiment: Effect on MVD gene expression in serum-starved HUVEC after 6 hrs by microarray analysis relative to control; format: functional, Homo sapiens; outline: as §3
[11] = tested on: HUVEC; experiment: Effect on SQLE gene expression in serum-starved HUVEC after 24 hrs by microarray analysis relative to control; format: functional, Homo sapiens
[12] = tested on: HUVEC; experiment: Effect on ANKRD1 gene expression in serum-starved HUVEC after 24 hrs by microarray analysis relative to control; format: functional, Homo sapiens; outline: as §1
[13] = tested on: HUVEC; experiment: Effect on KIF11 gene expression in serum-starved HUVEC after 6 hrs by microarray analysis relative to control; format: functional, Homo sapiens; outline: as §2
[14] = tested on: HUVEC; experiment: Effect on CXCR4 gene expression in serum-starved HUVEC after 24 hrs by microarray analysis relative to control; format: functional, Homo sapiens
Outline: (§4)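 Confluent serum-starved HUVEC (primary, pooled from 3–5 donors, passage ≤4) treated with 2 μM compound or DMSO vehicle in 2.5% FBS for 6 h or 24 h. Total RNA hybridized to Illumina Human-HT12 arrays, background-corrected, vst-transformed and rsn-normalized. Differential expression versus DMSO by moderated paired t-test (p < 0.05, |log2 fold change| > 0.5).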

[15] = tested on: HUVEC; experiment: Effect on GPR116 gene expression in serum-starved HUVEC after 6 hrs by microarray analysis relative to control; format: functional, Homo sapiens; outline: as §2
[16] = tested on: HUVEC; experiment: Effect on VCAM1 gene expression in serum-starved HUVEC after 24 hrs by microarray analysis relative to control; format: functional, Homo sapiens
[17] = tested on: HUVEC; experiment: Effect on CYP26B1 gene expression in serum-starved HUVEC after 6 hrs by microarray analysis relative to control; format: functional, Homo sapiens; outline: as §2
[18] = tested on: HUVEC; experiment: Effect on LPIN1 gene expression in serum-starved HUVEC after 24 hrs by microarray analysis relative to control; format: functional, Homo sapiens
[19] = tested on: HUVEC; experiment: Effect on LMNB2 gene expression in serum-starved HUVEC after 6 hrs by microarray analysis relative to control; format: functional, Homo sapiens; outline: as §3
[20] = tested on: HUVEC; experiment: Effect on FAM198B gene expression in serum-starved HUVEC after 6 hrs by microarray analysis relative to control; format: functional, Homo sapiens; outline: as §4
[21] = tested on: HUVEC; experiment: Effect on TMEM154 gene expression in serum-starved HUVEC after 6 hrs by microarray analysis relative to control; format: functional, Homo sapiens
[22] = Downregulation of CCNB2 gene expression in serum-starved HUVEC at 2 uM after 24 hrs by qRT-PCR analysis; format: functional, cell-based; settings: Homo sapiens
Outline: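 Serum-starved confluent HUVEC treated with 2 μM compound or vehicle in 2.5% FBS for 24 h. Total RNA isolated and qRT-PCR run in triplicate (95 °C 5 min; 40 cycles of 95 °C 5 s, 58 °C 20 s, 72 °C 5 s), normalized to RPS18S. Fold change vs control, n = 3.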

[23] = tested on: HUVEC; experiment: Effect on DKK1 gene expression in serum-starved HUVEC after 24 hrs by microarray analysis relative to control; format: functional, Homo sapiens; outline: as §4
[24] = tested on: HUVEC; experiment: Effect on HAVCR2 gene expression in serum-starved HUVEC after 24 hrs by microarray analysis relative to control; format: functional, Homo sapiens; outline: as §4
[25] = tested on: HUVEC; experiment: Effect on FAM212A gene expression in serum-starved HUVEC after 6 hrs by microarray analysis relative to control; format: functional, Homo sapiens; outline: as §4
[26] = Upregulation of MSMO1 gene expression in serum-starved HUVEC at 2 uM after 24 hrs by qRT-PCR analysis; format: functional, cell-based; settings: Homo sapiens
[27] = tested on: HUVEC; experiment: Effect on ANGPTL4 gene expression in serum-starved HUVEC after 6 hrs by microarray analysis relative to control; format: functional, Homo sapiens; outline: as §1
[28] = tested on: HUVEC; experiment: Effect on SPDL1 gene expression in serum-starved HUVEC after 6 hrs by microarray analysis relative to control; format: functional, Homo sapiens
[29] = tested on: HUVEC; experiment: Effect on NSDHL gene expression in serum-starved HUVEC after 24 hrs by microarray analysis relative to control; format: functional, Homo sapiens
[30] = tested on: HUVEC; experiment: Effect on CD68 gene expression in serum-starved HUVEC after 24 hrs by microarray analysis relative to control; format: functional, Homo sapiens; outline: as §1
[31] = tested on: HUVEC; experiment: Effect on CD34 gene expression in serum-starved HUVEC after 24 hrs by microarray analysis relative to control; format: functional, Homo sapiens; outline: as §4
[32] = tested on: HUVEC; experiment: Effect on TAOK1 gene expression in serum-starved HUVEC after 6 hrs by microarray analysis relative to control; format: functional, Homo sapiens
[33] = tested on: HUVEC; experiment: Effect on RETSAT gene expression in serum-starved HUVEC after 24 hrs by microarray analysis relative to control; format: functional, Homo sapiens
[34] = tested on: HUVEC; experiment: Effect on RNA18S5 gene expression in serum-starved HUVEC after 6 hrs by microarray analysis relative to control; format: functional, Homo sapiens
[35] = tested on: HUVEC; experiment: Effect on TAOK1 gene expression in serum-starved HUVEC after 24 hrs by microarray analysis relative to control; format: functional, Homo sapiens

**Q.** For `COc1ccc(Cn2nc(-c3ccccc3)c3cc(Cl)nc(N4CCNCC4)c32)cc1`, which log2FC [1] is on record?
**A.** -0.5699

**Q.** What about the log2FC [2] of the same compound?
**A.** 0.0497

**Q.** What about the “fold change (FC)” value [3] of the same compound?
**A.** 0.5859

**Q.** And the “fold change (FC)” value [4]?
**A.** 0.127

**Q.** For `COc1ccc(Cn2nc(-c3ccccc3)c3cc(Nc4ccc(N5CCN(C)CC5)cc4)nc(N4CCN(C)CC4)c32)cc1`, which log2FC [5] is on record?
**A.** 0.0749

**Q.** What about the log2FC [6] of the same compound?
**A.** 0.0911

**Q.** What about the log2FC [7] of the same compound?
**A.** -0.5756

**Q.** What about the “fold change (FC)” value [8] of the same compound?
**A.** 0.1181

**Q.** What about the log2FC [9] of the same compound?
**A.** 1.5761

**Q.** What about the “fold change (FC)” value [10] of the same compound?
**A.** 0.3962

**Q.** And the log2FC [11]?
**A.** 1.0535 - 1.1624

**Q.** What about the log2FC [12] of the same compound?
**A.** 0.2203

**Q.** What about the “fold change (FC)” value [13] of the same compound?
**A.** 0.073

**Q.** And the “fold change (FC)” value [14]?
**A.** 0.6553

**Q.** And the “fold change (FC)” value [15]?
**A.** 0.1625

**Q.** What about the log2FC [16] of the same compound?
**A.** -0.7052

**Q.** What about the log2FC [17] of the same compound?
**A.** -0.3941

**Q.** And the log2FC [18]?
**A.** 0.8618

**Q.** And the “fold change (FC)” value [19]?
**A.** 0.1414

**Q.** What about the “fold change (FC)” value [20] of the same compound?
**A.** 0.7445

**Q.** What about the “fold change (FC)” value [21] of the same compound?
**A.** 0.2897

**Q.** What about the Activity [22] of the same compound?
**A.** Active

**Q.** And the “fold change (FC)” value [23]?
**A.** -0.6899

**Q.** What about the “fold change (FC)” value [24] of the same compound?
**A.** -0.7422

**Q.** What about the “fold change (FC)” value [25] of the same compound?
**A.** 0.129

**Q.** What about the Activity [26] of the same compound?
**A.** Active

**Q.** And the log2FC [27]?
**A.** -0.3836

**Q.** And the log2FC [28]?
**A.** 0.1139

**Q.** What about the log2FC [29] of the same compound?
**A.** 1.1565

**Q.** And the log2FC [30]?
**A.** -0.8363

**Q.** And the “fold change (FC)” value [31]?
**A.** 0.5547

**Q.** Which log2FC [32] does the source give for `COc1ccc(Cn2nc(-c3ccccc3)c3cc(Nc4ccc(N5CCN(C)CC5)cc4)nc(N4CCNCC4)c32)cc1` here?
**A.** -0.1058

**Q.** What about the log2FC [33] of the same compound?
**A.** -0.5409

**Q.** And the log2FC [34]?
**A.** -0.2889

**Q.** What about the log2FC [35] of the same compound?
**A.** 0.6142
